Active and inactive are the calls of the source. The rule behind the calls is not given here.

The values below come from ChEMBL document CHEMBL5390295, “Isolinderalactone Ameliorates the Pathology of Alzheimer's Disease by Inhibiting the JNK Signaling Pathway” (2023).

Assay [1] concerns PC-12. The experiment in a line: Neuroprotective activity in rat PC12 cells assessed as reversal of Abeta1-42 decreased in Bcl-2 expression level at 10 uM preincubated for 3 hrs followed by Abeta1-42 induction and measured after 24 hrs by Western blot analysis. The class given is functional, cell-based. The conditions noted are these: time 27.0 hrs. Summed up:
(§1)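 Aβ1–42 challenge in PC12 cells was 10 μM for 24 h after 3 h pretreatment at 10 μM. SP600125 (1.25 μM) was added 0.5 h before pretreatment where used. Cells were lysed in RIPA and protein measured by BCA. Blotting used PVDF transfer, 5% BSA/TBST block for 2 h, primaries 1:1000 overnight at 4 °C, and HRP secondary for 2 h. Bcl-2/Bax ratio and band intensities were quantified.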
For orientation: In western blotting, separated proteins are transferred to a membrane and probed.

Assay [2] concerns Mus musculus. In words: Anti-alzheimer activity against APP/PS1 dE9 double transgenic mouse model assessed as decrease in escape latency at 10 mg/kg, ip administered once daily for 30 consecutive day measured on day 5 by morris water maze test. It counts as functional, organism-based. As to conditions: time 35.0 day. Summed up: (§2)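 Female APP/PS1 mice, 10 months old, about 30 g, 10 per group. Dosing was intraperitoneal in 1× PBS, once daily for one month (1 or 10 mg/kg test; 5 mg/kg donepezil). WT and untreated APP/PS1 controls got PBS. Morris water maze: training days 1–4, averaged escape latency. Day-5 probe trial ran 60 s with the platform removed, recording platform crossings and time per quadrant. Mean ± SEM.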

Assay [3] deals with Mus musculus. The experiment in a line: Anti-alzheimer activity in hippocampus of APP/PS1 dE9 double transgenic mouse model assessed as suppression in p-JNK level at 10 mg/kg, ip administered once daily for 30 consecutive days by Western blot analysis. The class given is functional, organism-based. The conditions noted are these: time 30.0 day. Summed up: (§3)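 Hippocampal homogenates from dosed APP/PS1 mice were extracted in RIPA and protein measured by BCA. Samples were run by SDS electrophoresis, transferred to 0.22 μm PVDF for 90 min, blocked with 5% BSA in TBST for 2 h at RT, and probed with primaries 1:1000 overnight at 4 °C. HRP secondary was applied for 2 h at RT.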

The test system of assay [4] is Mus musculus. In words: Anti-alzheimer activity against APP/PS1 dE9 double transgenic mouse model assessed as increase in time spent in the target quadrant at 10 mg/kg, ip administered once daily for 30 consecutive days measured on day 5 by morris water maze test. It counts as functional, organism-based. The conditions noted are these: time 35.0 day. Summed up: as §2

Assay [5] concerns Mus musculus. The experiment in a line: Anti-alzheimer activity in hippocampus of APP/PS1 dE9 double transgenic mouse model assessed as decrease in the level of caspase-3 activation at 10 mg/kg, ip administered once daily for 30 consecutive days by Western blot analysis. As to conditions: time 30.0 day. The class given is functional, organism-based. Summed up:
as §3

Assay [6] deals with Mus musculus. The experiment in a line: Anti-alzheimer activity in hippocampus of APP/PS1 dE9 double transgenic mouse model assessed as decrease in the level of Bax at 10 mg/kg, ip administered once daily for 30 consecutive days by Western blot analysis. As to conditions: time 30.0 day. The class given is functional, organism-based. Summed up:
as §3

Assay [7] relates to Mus musculus. The experiment in a line: Anti-alzheimer activity in hippocampus of APP/PS1 dE9 double transgenic mouse model assessed as decrease in MDA level at 1 to 10 mg/kg, ip administered once daily for 30 consecutive days […]. It counts as functional, organism-based. The conditions noted are these: dose 1-10 mg/kg, time 30.0 day.
Assay [8] deals with Mus musculus. In words: Anti-alzheimer activity against APP/PS1 dE9 double transgenic mouse model assessed as improvement in exploration time for novel object at 10 mg/kg, ip administered once daily for 30 consecutive days measured on day 2 by novel object recognition test. It counts as functional, organism-based. The conditions noted are these: time 32.0 day. Summed up:
(§4)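 Same mouse cohort and ip PBS dosing schedule (1 or 10 mg/kg; donepezil 5 mg/kg). Novel object recognition: two objects, 5 min session, with exploration frequency and duration scored within 2–3 cm of objects. After 24 h one object was replaced by a novel object and a second 5 min session was recorded.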

The subject of assay [9] is Mus musculus. In words: Anti-alzheimer activity against mouse model APP/PS1 dE9 double transgenic mouse model assessed as improvement in average movement speed at 1 to 10 mg/kg, ip administered once daily for 30 consecutive days measured on day 1 by novel object recognition test. As to conditions: dose 1-10 mg/kg, time 31.0 day. The class given is functional, organism-based.

The test system of assay [10] is Mus musculus. The experiment in a line: Anti-alzheimer activity against APP/PS1 dE9 double transgenic mouse model assessed as improvement in exploratory behavior at 1 to 10 mg/kg, ip administered once daily for 30 consecutive days measured on day 1 by novel object recognition test. The class given is functional, organism-based. As to conditions: dose 1-10 mg/kg, time 31.0 day. Summed up: as §4

Assay [11] deals with PC-12. The experiment in a line: Neuroprotective activity against Abeta1-42 induced rat PC12 cells assessed as […] at 1.25 to 10 uM preincubated for 3 hrs followed by Abeta1-42 induction and measured after 24 hrs by MTT assay. It counts as functional, cell-based. As to conditions: dose 1.25-10 µM, time 27.0 hrs. Summed up:
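PC12 cells were seeded at 5×10^3/well and pretreated 3 h with test compound (range or 10 μM), with or without SP600125 1.25 μM for 0.5 h beforehand. Cells were then exposed to 10 μM Aβ1–42 oligomers for 24 h. MTT 0.5 mg/mL was added for 3–4 h, formazan dissolved in DMSO, and absorbance read at 570 nm. Viability is given as % of control.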
Background: Tetrazolium dyes change colour on reduction, which living cells bring about.

Assay [12] deals with PC-12. In words: Neuroprotective activity against Abeta1-42 induced rat PC12 cells assessed as decrease in JNK phosphorylation level at 10 uM preincubated for 3 hrs followed by Abeta1-42 induction and measured after 24 hrs by Western blot analysis. The class given is functional, cell-based. The conditions noted are these: time 27.0 hrs. The gist of the method: as §1
For assay [13], the system named is PC-12. In words: Neuroprotective activity against rat PC12 cells assessed as reversal of Abeta1-42 induced Bax expression at 10 uM preincubated for 3 hrs followed by Abeta1-42 induction and measured after 24 hrs by Western blot analysis. It counts as functional, cell-based. The conditions noted are these: time 27.0 hrs. Summed up:
as §1

Assay [14] has as its system PC-12. In words: Induction of apoptosis in Abeta1-42 induced rat PC12 cells assessed as late apoptosis at 10 uM preincubated for 3 hrs followed by Abeta1-42 induction and measured after 24 hrs by Annexin V-FITC/PI staining based flow cytometry analysis (reference value: 0.7%). It counts as functional. As to conditions: time 27 hrs.
Assay [15] relates to Mus musculus. In words: Anti-alzheimer activity in hippocampus of APP/PS1 dE9 double transgenic mouse model assessed as increase in the level of Map2 at 10 mg/kg, ip administered once daily for 30 consecutive days by Western blot analysis. The class given is functional, organism-based. The conditions noted are these: time 30.0 day. Summed up: as §3
In assay [16] the test system is PC-12. In words: Neuroprotective activity in rat PC12 cells assessed as reversal of Abeta1-42 induced caspase-3 activation at 10 uM preincubated for 3 hrs followed by Abeta1-42 induction and measured after 24 hrs by Western blot analysis. The conditions noted are these: time 27.0 hrs. The class given is functional, cell-based. Summed up: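 PC12 cells (DMEM, 10% FBS, 37 °C, 5% CO2) pretreated 3 h, then given 10 μM Aβ1–42 oligomer (10 mM DMSO stock aged 7 days at 37 °C, diluted in medium) for 24 h. RIPA lysates were blotted on PVDF, blocked in 5% BSA/TBST, and probed overnight at 4 °C for cleaved caspase-3 (1:1000), then HRP secondary. Band intensity was quantified; mean ± SEM of three experiments.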

The next assay has as its system PC12. The experiment in a line: Restoration of mitochondrial membrane potential in Abeta1-42 induced rat PC12 cells at 10 uM preincubated for 3 hrs followed by Abeta1-42 induction and measured after 24 hrs by JC-1 staining based analysis. The conditions noted are these: time 27.0 hrs. The class given is cell-based. The gist of the method:
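PC12 cells pretreated 3 h, then exposed to 10 μM Aβ1–42 oligomer for 24 h. Cells were loaded with JC-1 (10 μg/mL, serum-free medium) for 30 min at 37 °C and washed twice in PBS. Plate-reader fluorescence was read as red (ex 560/em 595) and green (ex 485/em 535); Δψm = red/green ratio, normalized to control. Mean ± SEM, three experiments.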

For `C=C[C@@]1(C)Cc2occ(C)c2[C@@H]2OC(=O)C(=C)[C@@H]21` [ISOLINDERALACTONE], the result in the assay with PC-12 [1], with Mus musculus [2], in the assay with Mus musculus [3], in the assay with Mus musculus [4], in the assay on Mus musculus [5] and with Mus musculus [6] was Active. Also, the outcome in the assay on Mus musculus [7], in the assay with Mus musculus [8], with Mus musculus [9], with Mus musculus [10], with PC-12 [11] and with PC-12 [12] was Active. In addition, the outcome in the assay on PC-12 [13], in the assay with Mus musculus [15], in the assay on PC-12 [16] and in the assay on PC12 was Active. The Activity in the assay on PC-12 [14] is given as 0.4%.
